How the values were obtained:
[1] = target: T1, Adrenergic receptor alpha-1 (Rattus norvegicus, UniProt P15823+P23944+P43140); assay: In vitro antagonistic activity against alpha-1 adrenergic receptor in isolated unstimulated rat vas deferens (methoxamine-induced contractions)
T1 sequence (P15823 whole entry): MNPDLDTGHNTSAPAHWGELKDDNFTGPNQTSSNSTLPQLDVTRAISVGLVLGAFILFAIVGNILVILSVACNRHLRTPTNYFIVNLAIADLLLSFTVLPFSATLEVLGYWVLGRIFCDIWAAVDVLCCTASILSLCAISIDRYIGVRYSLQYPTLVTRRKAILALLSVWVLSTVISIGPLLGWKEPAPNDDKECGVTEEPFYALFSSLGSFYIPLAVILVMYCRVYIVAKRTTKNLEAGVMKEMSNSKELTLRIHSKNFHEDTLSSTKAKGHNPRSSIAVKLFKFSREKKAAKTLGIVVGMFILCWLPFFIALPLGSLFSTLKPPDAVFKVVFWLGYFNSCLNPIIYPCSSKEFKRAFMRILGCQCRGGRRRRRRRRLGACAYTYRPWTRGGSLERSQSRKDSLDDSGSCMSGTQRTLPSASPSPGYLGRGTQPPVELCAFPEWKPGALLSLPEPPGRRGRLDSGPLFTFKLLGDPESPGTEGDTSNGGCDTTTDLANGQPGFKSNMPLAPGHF
T1 sequence (P23944 whole entry): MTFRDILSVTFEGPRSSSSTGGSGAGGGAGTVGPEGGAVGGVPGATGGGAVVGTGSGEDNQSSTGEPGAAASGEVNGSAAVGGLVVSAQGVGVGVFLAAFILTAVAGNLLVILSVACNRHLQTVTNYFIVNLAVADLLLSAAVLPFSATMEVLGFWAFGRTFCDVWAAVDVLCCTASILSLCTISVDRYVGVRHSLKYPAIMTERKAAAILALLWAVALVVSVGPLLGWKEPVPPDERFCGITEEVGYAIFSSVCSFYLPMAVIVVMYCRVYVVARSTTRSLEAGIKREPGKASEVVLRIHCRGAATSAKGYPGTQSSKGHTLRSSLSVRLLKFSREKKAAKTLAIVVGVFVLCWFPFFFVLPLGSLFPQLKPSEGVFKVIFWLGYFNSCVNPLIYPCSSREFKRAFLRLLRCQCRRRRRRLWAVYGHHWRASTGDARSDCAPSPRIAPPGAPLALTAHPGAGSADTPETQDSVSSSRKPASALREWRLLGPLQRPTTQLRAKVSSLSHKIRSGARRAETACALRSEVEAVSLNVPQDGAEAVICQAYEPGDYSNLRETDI
T1 sequence (P43140 whole entry): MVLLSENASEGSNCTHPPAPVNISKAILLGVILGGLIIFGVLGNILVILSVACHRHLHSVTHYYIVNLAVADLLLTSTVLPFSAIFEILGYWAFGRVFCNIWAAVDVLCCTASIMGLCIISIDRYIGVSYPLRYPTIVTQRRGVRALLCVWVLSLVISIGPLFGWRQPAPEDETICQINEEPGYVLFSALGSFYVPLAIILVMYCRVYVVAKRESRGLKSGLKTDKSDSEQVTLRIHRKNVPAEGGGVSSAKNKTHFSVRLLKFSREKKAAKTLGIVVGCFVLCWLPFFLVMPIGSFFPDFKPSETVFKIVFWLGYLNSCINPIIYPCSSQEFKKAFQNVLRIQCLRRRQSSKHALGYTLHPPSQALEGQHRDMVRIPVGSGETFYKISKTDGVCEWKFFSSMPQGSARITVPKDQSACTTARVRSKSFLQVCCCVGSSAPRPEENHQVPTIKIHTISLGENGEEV

Rattus norvegicus [2] = organism: Rattus norvegicus; assay: Inhibition of [3H]5-HT uptake into rat brain synaptosomes in vitro;Value ranges from:0.2-0.8; format: functional
Procedure, shortened: (§1)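 Male Sprague–Dawley rat (180–240 g) cortex (NE, 5-HT) or striatum (DA) crude P2 synaptosomes in 0.32 M sucrose. Preincubated 5 min at 25 °C with drug in Krebs–Ringer phosphate containing ascorbate, EDTA, nialamide; 0.1 μM final [3H]amine added for 5 min. Stopped by cold saline and GF/B filtration; nonspecific uptake at 4 °C. IC50 with 95% limits computed.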

Rattus norvegicus [3] = organism: Rattus norvegicus; assay: Inhibition of [3H]norepinephrine uptake into rat brain synaptosomes in vitro;Value ranges from:1.9-4.4; format: functional
Procedure, shortened: as §1

Mus musculus [4] = assay: Effective dose required to antagonise clonidine-induced antinociception(ACA) in mouse by peroral administration;Values ranges from: 15-86; format: functional; details: po
Rattus norvegicus [5] = organism: Rattus norvegicus; assay: Inhibition of [3H]dopamine uptake into rat brain synaptosomes in vitro;Value ranges from:2.5-4.5; format: functional
Procedure, shortened: as §1

Mus musculus [6] = assay: Effective dose required for inhibition of tetrabenazine-induced ptosis in mouse by peroral administration at maximum response 30.; format: functional
Rattus norvegicus [7] = assay: Minimum effective dose required for inhibition of serotonin uptake was determined by PCA method in rat by peroral administration; format: functional; details: po, read-out: MED
Procedure, shortened: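 Fasted male Sprague–Dawley rats (160–200 g) given test compound orally in water (10 mL/kg) 15 min before p-chloroamphetamine 3 mg/kg ip. Forebrain taken 3 h later, extracted in acidified butanol then heptane/0.1 N HCl. Serotonin in aqueous phase measured fluorometrically after o-phthalaldehyde condensation (excitation 360 nm). Minimum effective dose reported.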

Mus musculus [8] = assay: Effective dose required to antagonise clonidine-induced antinociception(ACA) in mouse by peroral administration at maximum response 100.; format: functional
Mus musculus [9] = assay: Effective dose required for inhibition of tetrabenazine-induced ptosis in mouse by peroral administration; Values ranges from 12-25; details: po
Rattus norvegicus [10] = organism: Rattus norvegicus; assay: Inhibition of [3H]norepinephrine uptake into rat brain synaptosomes in vitro;Values ranges from :20-180; format: functional
Procedure, shortened: as §1

Rattus norvegicus [11] = organism: Rattus norvegicus; assay: Inhibition of [3H]-dopamine uptake into rat brain synaptosomes in vitro;Values ranges from :18-39; format: functional
Procedure, shortened: as §1

Rattus norvegicus [12] = organism: Rattus norvegicus; assay: Inhibition of [3H]5-HT uptake into rat brain synaptosomes in vitro Values ranges from: 0.3-0.5; format: functional
Procedure, shortened: as §1

pA2 [1]	IC50 (Rattus norvegicus [2])	IC50 (Rattus norvegicus [3])	IC50 (Rattus norvegicus [5])	IC50 (Rattus norvegicus [10])	IC50 (Rattus norvegicus [11])	IC50 (Rattus norvegicus [12])	SMILES	ED50 (Mus musculus [4])	Inhibition (Mus musculus [6])	minimal effective dose (Rattus norvegicus [7])	Inhibition (Mus musculus [8])	ED50 (Mus musculus [9])
6.87	0.4 µM	2.9 µM	3.3 µM	–	–	–	C1=C(CC2=NCCN2)CCc2ccccc21.Cl [NAPAMEZOLE HYDROCHLORIDE]	36 mg/kg	35%	30 mg/kg	–	–
7.08	–	–	–	60 µM	26 µM	0.4 µM	CC1=C(CC2=NCCN2)CCc2ccccc21.Cl	–	–	30 mg/kg	50%	18 mg/kg
